Most compounds without a hit are left out; they make up all but 1.5% or so of the library.
APJ ag = agonists of human apelin receptor APJ, primary screen, CHO-K1 cells, PathHunter beta-arrestin, luminescence; 0% DMSO wells, 100% apelin; activation, % at 20 µM; actives 0.11% (n = 330,000);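 active = activation more than six SD over the plate average, tested at 20 µM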;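 note: 0% = DMSO alone and 100% = apelin-13 at 10 nM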
Target sequence (P35414 whole entry, looked up): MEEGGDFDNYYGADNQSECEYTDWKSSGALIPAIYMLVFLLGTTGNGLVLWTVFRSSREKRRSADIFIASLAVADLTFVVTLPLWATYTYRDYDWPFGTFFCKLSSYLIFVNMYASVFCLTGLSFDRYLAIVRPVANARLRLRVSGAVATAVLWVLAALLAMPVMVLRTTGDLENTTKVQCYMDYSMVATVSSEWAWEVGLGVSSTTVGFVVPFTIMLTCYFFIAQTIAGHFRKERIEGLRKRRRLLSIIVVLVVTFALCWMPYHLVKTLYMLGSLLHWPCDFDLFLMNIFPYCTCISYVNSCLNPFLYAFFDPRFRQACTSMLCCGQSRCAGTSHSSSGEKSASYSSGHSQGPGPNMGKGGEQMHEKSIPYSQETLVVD
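Material: CHO-K1 APJ beta-arrestin complementation cell line; Input: cell density 1000 per well; Incubation: compound stimulation 90 min at 25 °C, detection 60 min; Signal: luminescence from split beta-galactosidase complementation, Galacton Star/Emerald II substrate; Controls: DMSO-only wells as negative, 10 nM Apelin-13 as positive control.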
EBI2 block = EBI2 receptor antagonists, beta-arrestin recruitment, primary screen, cell-based, luminescence, 7a,25-OHC stimulation, uHTS | 7a,25-OHC stimulated | inhibition, % at 5 µM | actives 0.81% (n = 360,000) | AID 651636, 2012 | G-protein coupled receptor 183 (Homo sapiens), P32249; in the data active = inhibition above about 38%;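 note: enzyme fragment complementation signal reports receptor beta-arrestin coupling in cells; 0% = agonist plus DMSO wells and 100% = wells without agonist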
CCR6 antagonist = CCR6 receptor antagonists, primary screen, cell-based, CHO-K1, luminescence, beta-arrestin, uHTS | C-C chemokine receptor type 6 (Homo sapiens), P51684 | inhibition, % at 20 µM | CHO-K1 CCR6 PathHunter beta-arrestin, CCL20-stimulated | AID 493098, 2011 | actives 0.49% (n = 340,000);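 active = compounds whose inhibition of the agonist-driven luminescence signal at 20 µM reaches about 50%, limit read from the data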;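 note: cells stimulated with CCL20 at 14 nM final; plate controls were DMSO with CCL20 for no effect and DMSO without agonist for full effect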
CXCR6 inh = CXCR6 receptor inhibitors, primary screen, cell-based, beta-arrestin, luminescence, CHO-K1 PathHunter, 1536-well | inhibition, % at 20 µM | actives 0.36% (n = 360,000) | AID 602244, 2012; in the data active = inhibition above about 34%, passing the limit was not always enough;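 note: antagonist mode with CXCL16 agonist at 10 nM final; 0% = 10 nM CXCL16 with DMSO and 100% = unstimulated wells without agonist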
APJ antagonist = antagonists of human apelin receptor APJ, primary screen, CHO-K1 cells, beta-arrestin complementation, luminescence. P35414. inhibition, % at 20 µM. actives 0.32% (n = 330,000). AID 2521, 2010;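 active = inhibition above about 40% at 20 µM, limit read from the data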;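 note: cells challenged with 10 nM apelin-13 agonist together with compound; plate controls were apelin-13 plus DMSO wells for no effect and DMSO wells lacking apelin-13 for full effect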
CXCR6 confirm = CXCR6 receptor antagonists, confirmation, cell-based, single concentration, beta-arrestin, luminescence | shares compounds with CXCR6 inh | inhibition, % at 20 µM | AID 602409, 2012 | CHO-K1 CXCR6 PathHunter beta-arrestin | actives 65% (n = 700);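 active = mean inhibition over four retests above 40%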;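 note: receptor stimulated with 10 nM CXCL16 agonist; beta-galactosidase fragment complementation upon beta-arrestin recruitment to receptor; plate controls were CXCL16 plus DMSO for no effect and DMSO without CXCL16 for full effect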
EBI2 conf = EBI2 antagonist hit retest, beta-arrestin, confirmation, cell-based, single concentration, luminescence, 7a,25-OHC stimulation; shares compounds with EBI2 block; inhibition, % at 5 µM; actives 29% (n = 2,400); 7a,25-OHC antagonism;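 active = inhibition of at least 50%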
EBI2 agonist = EBI2 agonist activity of antagonist hits, confirmation, counter-screen for EBI2 antagonist project, cell-based, single concentration, agonist mode, luminescence | EBI2-expressing cells, 60 min; 0% vehicle, 100% 7α,25-dihydroxycholesterol control | AID 652000, 2013 | activation, % at 5 µM | 2,400 tested, under 10 active | shares compounds with EBI2 block;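 active = activation of at least 50%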
bGal counter = E. coli beta-galactosidase enzyme inhibition, confirmation, counter-screen for EBI2 antagonist project, biochemical, luminescence, single concentration | shares compounds with EBI2 block | purified beta-galactosidase, luminescent Galacton Star, 15 min | inhibition, % at 5 µM | actives 1% (n = 2,400);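 active = replicate-average signal at least 3 plate SD below neutral wells, shown as high inhibition, flagging enzyme-inhibiting false positives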;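 note: 0% = DMSO wells with enzyme and 100% = wells lacking enzyme; higher means stronger loss of beta-gal luminescence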
Numbers without * were called inactive; x = no result given.

SMILES	APJ ag	EBI2 block	CCR6 antagonist	CXCR6 inh	APJ antagonist	CXCR6 confirm	EBI2 conf	EBI2 agonist	bGal counter
COc1ccc(OC)c(C(=O)NC(CC(N)=O)c2ccc(N3CCN(c4ccccn4)CC3)c([N+](=O)[O-])c2)c1 (stereo unspecified)	-4	8	22	3	-2	x	x	x	x
Cc1ccc2c(c1)C1CN(C)CCC1N2C(=S)NC(=O)c1ccc(Br)cc1 (stereo unspecified)	-5	7	56*	44*	33	67*	x	x	x
C/C(=N\Nc1ncnc2sc(C)c(C)c12)c1ccccn1	1	55*	-27	-23	47*	x	53*	-2	-5
O=S(=O)(c1ccc2nc(-c3ccccc3)[nH]c2c1)N1CCN(c2cccc(Cl)c2)CC1	8	-3	-8	3	-33	x	x	x	x
COc1ccc(O)c(C(=O)c2coc(=N)c(C(=O)Nc3ccc(SC(F)F)cc3)c2)c1	-1	-3	-19	-28	-27	x	x	x	x
CCN(C(=O)c1cc2cc3ccc(C)cc3nc2o1)c1ccc(OC)cc1	-4	42*	28	27	3	x	51*	1	4
CC(=O)N(c1ccccc1C)C1CCCC1	1	-7	6	-4	5	x	x	x	x
CSC1=NS(=O)(=O)c2c(C)nn(C)c2S1	3	-1	0	-1	-12	x	x	x	x
CCN(CC(=O)Nc1cc(Cl)ccc1C)C(=O)COc1cccc2c1OC(C)(C)C2	6	10	4	2	-1	x	x	x	x
CCCCN1C(=O)C(C(=O)OCc2ccccc2)CC2=C1CCCC2=O (stereo unspecified)	x	-8	-1	2	x	x	x	x	x
O=C(/C=C/c1cccc([N+](=O)[O-])c1)c1ccc([N+](=O)[O-])o1	x	9	105*	95*	x	98*	x	x	x
NC(=O)c1ncn([C@@H]2O[C@H](CNCc3cc(Cl)ccc3OCc3ccc(Cl)cc3)[C@@H](O)[C@H]2O)n1	x	2	2	4	x	x	x	x	x
CCN(c1ccccc1C(=O)O)S(=O)(=O)c1ccc2[nH]c(=O)[nH]c2c1	1	-13	7	39*	9	1	x	x	x
Cc1ccccc1Oc1nc2c(C)cccn2c(=O)c1/C=C(\C#N)C(=O)Nc1c(C)n(C)n(-c2ccccc2)c1=O	-1	65*	13	-1	-15	x	61*	1	10
CSc1ccc(/C=C/C(=O)c2ccc(NC(=O)Cc3ccccc3)cc2)cc1	-2	92*	2	2	2	x	80*	1	7
C/C(=C\C(=O)c1ccccc1)NNC(=O)c1ccc(Cl)cc1	-5	2	55*	46*	27	6	x	x	x
O=[N+]([O-])c1ccc(N/N=C/c2sc(N3CCOCC3)nc2-c2ccccc2)c(S(=O)(=O)Nc2ccc(Cl)cc2)c1	x	51*	83*	52*	x	62*	30	-1	13
Cc1ccc(CN2C(=O)CSCC2(C)C(=O)NCc2ccccc2)cc1 (stereo unspecified)	x	3	x	x	x	x	x	x	x
CCn1cc(/C=C(\NC(=O)c2cc(OC)c(OC)c(OC)c2)C(=O)N2CCOCC2)c2ccccc21	x	-2	x	-8	x	x	x	x	x
CCC(CC)C(=O)N(C)c1c(C)nc2c(OCc3ccc(Cl)cc3Cl)cccn12	x	47*	x	51*	x	24	46	-1	8
O=C(CSc1nc(Nc2ccccc2)nc(N2CCOCC2)n1)Nc1ccccc1Cl	0	18	9	-3	-14	x	x	x	x
COc1cc2ccccc2cc1C(=O)Nc1ccc(N2CCN(C)CC2)cc1	3	3	13	0	1	x	x	x	x
COc1ccccc1CNc1nc(NCc2ccccc2)nc2ccsc12	x	-2	x	0	x	x	x	x	x
CN(c1ccccc1)c1ccc(/C=C/[N+](=O)[O-])cc1	x	7	x	71*	x	63*	x	x	x
Cc1ccc(NC(=O)c2nc(S(=O)(=O)Cc3ccccc3)ncc2Cl)cc1	0	34	80*	59*	18	57*	x	x	x
SMILES	APJ ag	EBI2 block	CCR6 antagonist	CXCR6 inh	APJ antagonist	CXCR6 confirm	EBI2 conf	EBI2 agonist	bGal counter
Cc1ccc2c(c1)C(=O)C(=O)N2c1ccc(C(F)(F)F)cc1	-7	-8	9	18	17	x	x	x	x
CCOC(=O)c1cccc(NC(=O)/C=C/c2cccc([N+](=O)[O-])c2)c1	-2	5	-2	-3	6	x	x	x	x
CC(C(Sc1ccccc1N)c1ccccc1)[N+](=O)[O-] (stereo unspecified)	0	-15	48	30*	16	28	x	x	x
O=C(C=P(c1ccccc1)(c1ccccc1)c1ccccc1)c1ccccc1-c1ccccc1C(=O)C=P(c1ccccc1)(c1ccccc1)c1ccccc1	x	3	88*	71*	x	39	x	x	x
CCC(=O)OCCNc1cc(SCCC(=O)OC)c2nonc2c1[N+](=O)[O-]	-14	-12	64*	58*	20	59*	x	x	x
C=CCSC1=N/C(=C\c2cc(OCC)c(OC(C)=O)c([N+](=O)[O-])c2)C(=O)S1	-7	-7	53*	46*	25	54*	x	x	x
Cc1ccc(C)c(N2CCN(C(=O)c3cc4c(C)nc5ccccc5c4o3)CC2)c1	-5	88*	6	2	-11	x	60*	-1	-12
Cc1ccc(C(=O)COC(=O)c2cc(Cl)ccc2O)cc1[N+](=O)[O-]	-17	15	15	17	33	x	x	x	x
C[N+](C)(C)CCCC(=O)c1ccc2c(c1)OCO2	3	-17	-6	-8	-2	x	x	x	x
CS(=O)(=O)c1ccc(C(=O)OCC(=O)N2CCN(CCC3CCCCC3)CC2)cc1[N+](=O)[O-]	x	48*	x	54*	x	71*	54*	-1	-17
CN1C(=O)/C(=N/OC(=O)c2ccccc2)c2ccccc21	-4	-9	44	40*	31	35	x	x	x
Cc1c(-n2c(O)c(C3=c4ccccc4=NC3=O)sc2=O)c(=O)n(-c2ccccc2)n1C	-2	-7	-1	-5	-37	x	x	x	x
CCN(c1ccccc1)S(=O)(=O)c1ccc(NC(=O)c2nc(S(C)(=O)=O)ncc2Cl)cc1	9	9	96*	81*	20	68*	x	x	x

From PubChem
